Measurements gathered from unrelated publications.
Each line is one published result; the experiments were not run side by side. pIC50: −log10 of the molar value.
Cell line: MCF7
Read-out: cell growth or viability

Compound | test | conditions | measurement | result
O=C(C=Cc1ccc(OCCCOc2ccc(C=CC(=O)c3cccs3)cc2)cc1)c1cccs1 | MTT | 48 h | pIC50 | 4.52
COc1cc(C2C3=C(Nc4nc(SC)[nH]c(=O)c42)c2ccccc2C3=O)ccc1O (stereo not shown) | MTT | 72 h | pIC50 | < 3.00
O=C(NCc1ccc(OC(F)(F)F)cc1)c1cn(Cc2ccc(F)cc2)c2ccc(Oc3ccccc3)cc2c1=O | MTT | 48 h | pIC50 | 4.10
CCOC(=O)c1c(C)nc2ccc(-c3ccc(F)c(F)c3)cc2c1O | MTT | 48 h | pIC50 | 4.92
Fc1ccc2c(-c3nnc(Cc4ccccc4)s3)nn(Cc3ccccc3)c2c1 |  | 48 h | pIC50 | 3.79
CC(=NNC(=O)c1cc(-c2ccccc2)n(-c2ccc(S(N)(=O)=O)cc2)n1)c1ccc(C)cc1 | fluorescence | 48 h | pIC50 | 4.73
NNc1nc2ccc(Br)cc2c(=O)n1-c1ccc(F)cc1 | MTT | 48 h | pIC50 | 5.00
CN1CCC(NC2CCc3[nH]c4c(C(N)=O)ccc(-c5ccccc5Cl)c4c3C2)CC1 (stereo not shown) |  |  | pIC50 | 7.79
C#Cc1cccc(Nc2ncnc3cc(OCCOC)c(OCCOC)cc23)c1 | MTT | 48 h | pIC50 | < 4.70
Cc1ccc(CN2C(=O)C(=Nc3cccc(C)c3)c3ccccc32)cc1 | MTT | 48 h | pIC50 | 5.55
O=C1CS/C(=N\c2cc(C(F)(F)F)ccc2-c2nnc(N3C(=O)CS/C3=N\c3ccc(F)cc3)s2)N1c1ccc(F)cc1 | MTT |  | pIC50 | 4.65
COc1ccc2c(-c3nc(-c4ccccc4)no3)nn(Cc3ccncc3)c2c1 |  | 48 h | pIC50 | 4.06
O=C1CS/C(=N\c2cc(C(F)(F)F)ccc2-c2nnc(N3C(=O)CS/C3=N\c3cc(O)cc(Br)c3)s2)N1c1cc(O)cc(Br)c1 | MTT |  | pIC50 | 4.13
O=[N+]([O-])c1cc(I)c(O)c(C=NNc2ccc(Cl)cc2)c1 | MTT | 24 h | pIC50 | 4.85
C#Cc1cccc(Nc2ncnc3cc(OCCOC)c(OCCOC)cc23)c1 | LDH | 48 h | pIC50 | 5.98
O=C(CCc1ccc(Cl)cc1)N1C(=O)C(=Nc2ccc(Cl)cc2Br)c2ccccc21 | MTT | 48 h | pIC50 | 4.47
C[C@H]1[C@H](C)CC[C@]2(C)CC[C@]3(C)C(=CC(=O)[C@@H]4[C@@]5(C)CC[C@@H](O)[C@](C)(C(=O)NCc6cn(-c7ccc(F)cc7)nn6)[C@@H]5CC[C@]43C)[C@H]12 | MTT | 24 h | pIC50 | 4.12
O=c1c2cc(Cl)cc(Cl)c2nc(NNc2cccc(Cl)c2)n1-c1ccccc1 | MTT | 48 h | pIC50 | < 3.70
C/C(=N\C(=S)/N=C(\C)c1c(O)c2ccccc2oc1=O)c1c(O)c2ccccc2oc1=O | MTT | 48 h | pIC50 | 5.12
CCCNC(=S)N/N=C/c1cccc2cc3ccccc3nc12 | MTT | 48 h | pIC50 | 4.32
Cc1ccc(CN2C(=O)C(=Nc3cccc(Cl)c3)c3ccccc32)cc1 | MTT | 48 h | pIC50 | 5.65
O=C1C(Cl)=C(n2ccnc2)C(=O)c2ccccc21 | MTT | 24 h | IC50 | 48.8 µg/mL
